Source: ChEMBL document CHEMBL1130129, “Immunologically specific activation of a cephalosporin derivative of mitomycin C by monoclonal antibody beta-lactamase conjugates” (J Med Chem, 1997)

Experiments:
[1] = Ratio of kinetic constants for hydrolysis by beta-lactamase from Enterobacter cloacae P99 (kcat/Km); design: unit not given here
In short: (§1)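 Purified E. cloacae β-lactamase (0.1 µg/mL) added to prodrug in PBS pH 7.2 containing 12.5 µg/mL bovine serum albumin, 23 °C; β-lactam hydrolysis followed by loss of absorbance at 260 nm. Initial velocities taken from linear portions of absorbance-time plots and used to derive kinetic constants.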

[2] = target: Beta-lactamase (Enterobacter cloacae) (UniProt P05364); test: Determination of kinetic constant (Kcat) for hydrolysis by beta-lactamase from Enterobacter cloacae P99; in short: as §1
Beta-lactamase (Enterobacter cloacae), sequence (P05364 21-381 limits assumed): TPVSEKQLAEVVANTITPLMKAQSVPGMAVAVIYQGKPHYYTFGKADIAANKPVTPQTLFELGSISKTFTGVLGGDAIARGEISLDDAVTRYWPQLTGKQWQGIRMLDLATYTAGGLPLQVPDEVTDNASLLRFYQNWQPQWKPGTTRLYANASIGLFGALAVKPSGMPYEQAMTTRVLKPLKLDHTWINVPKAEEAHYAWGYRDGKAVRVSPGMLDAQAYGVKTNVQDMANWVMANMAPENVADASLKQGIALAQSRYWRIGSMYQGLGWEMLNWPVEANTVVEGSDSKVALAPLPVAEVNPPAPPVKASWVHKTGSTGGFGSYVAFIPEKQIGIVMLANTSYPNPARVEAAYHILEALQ

Compound | Ratio [1] | k cat [2]
COc1cccc2c1C(=O)c1c(O)c3c(c(O)c1C2=O)C[C@@](O)(C(=O)CO)C[C@@H]3OC1CC(NC(=O)OCC2=C(C(=O)O)N3C(=O)[C@@H](NC(=O)CCCC(=O)O)[C@H]3SC2)C(O)C(C)O1 (some centres undefined) | 2.5 | –
O=C(Cc1ccccc1)N[C@@H]1C(=O)N2C(C(=O)O)=C(COC(=O)Nc3ccc(N(CCCl)CCCl)cc3)CS[C@H]12 | 17 | 119 s⁻¹
CO[C@@]12[C@H](COC(N)=O)C3=C(C(=O)C(C)=C(NCC4=C(C(=O)O)N5C(=O)[C@@H](NC(=O)Cc6ccccc6)[C@H]5SC4)C3=O)N1C[C@@H]1N[C@@H]12 | 9.7 | 476 s⁻¹
O=C(O)CCCC(=O)N[C@@H]1C(=O)N2C(C(=O)O)=C(COC(=O)Nc3ccc(N(CCCl)CCCl)cc3)CS[C@H]12 | 7.8 | 337 s⁻¹
CO[C@@]12[C@H](COC(N)=O)C3=C(C(=O)C(C)=C(NCC4=C(C(=O)O)N5C(=O)[C@@H](NC(=O)CCCC(=O)O)[C@H]5SC4)C3=O)N1C[C@@H]1N[C@@H]12 | 2.1 | 248 s⁻¹
